# From PubChem BioAssay
# Calls of active or inactive are those of the source.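 The calls were made as follows: active = potentiation averaged over duplicate wells exceeding buffer-only control mean by more than 3 SD; inactive = the rest.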
# Biological target: Potassium voltage-gated channel subfamily KQT member 1 (Homo sapiens) (UniProt P51787)
# Assay: KCNQ1 potassium channel potentiators, confirmation, FluxOR thallium flux, CHO cells, duplicates (AID 493007);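 as to outcome: cells depolarized by a potassium plus thallium sulfate stimulus after compound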;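 as to potentiation: 0% = buffer-only wells and 100% = R-L3 activator control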
# Conditions: KCNQ1 cell line, FluxOR thallium flux fluorescence, at 10 µM; hits give high values, % of reference activator effect, buffer zero
# Outline: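 material = CHO cells stably expressing the KCNQ1 potassium channel | repeats = duplicate wells per compound | measure = percent activation between buffer and R-L3 responses | signal = FluxOR thallium-flux fluorescence, kinetic read | schedule = FluxOR dye loading 90 min, compound exposure 20 min, room temperature | control set = buffer and R-L3 controls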
# Potassium voltage-gated channel subfamily KQT member 1 (Homo sapiens), sequence (P51787 whole entry, looked up): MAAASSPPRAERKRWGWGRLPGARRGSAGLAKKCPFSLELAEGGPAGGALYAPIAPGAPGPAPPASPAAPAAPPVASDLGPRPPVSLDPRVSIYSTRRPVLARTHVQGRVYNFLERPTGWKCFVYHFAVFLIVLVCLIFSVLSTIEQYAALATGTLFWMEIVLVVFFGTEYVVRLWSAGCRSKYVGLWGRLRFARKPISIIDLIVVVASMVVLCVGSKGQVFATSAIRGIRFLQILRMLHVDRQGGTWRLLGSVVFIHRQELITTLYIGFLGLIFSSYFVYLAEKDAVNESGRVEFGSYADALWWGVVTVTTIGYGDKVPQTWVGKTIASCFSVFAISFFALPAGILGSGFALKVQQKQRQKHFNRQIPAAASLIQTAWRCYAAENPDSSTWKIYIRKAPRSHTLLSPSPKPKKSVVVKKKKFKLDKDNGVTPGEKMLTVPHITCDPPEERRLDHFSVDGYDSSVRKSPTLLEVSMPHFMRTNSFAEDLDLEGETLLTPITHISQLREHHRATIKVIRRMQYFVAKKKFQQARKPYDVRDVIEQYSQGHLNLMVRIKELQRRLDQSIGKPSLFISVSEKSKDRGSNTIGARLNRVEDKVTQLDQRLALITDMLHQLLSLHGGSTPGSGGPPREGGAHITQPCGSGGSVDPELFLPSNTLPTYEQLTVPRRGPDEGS
SMILES,outcome,potentiation
CC(=O)c1c(-c2ccccc2)c2cc([N+](=O)[O-])ccc2[nH]c1=O,inactive,–
CC(C)Cn1c(=S)[nH]c2cc(Cl)ccc21,–,70.5% (active)
O=C(Nn1c(Cc2cccs2)nc2ccccc2c1=O)c1cccs1,inactive,–
COc1ccc(Cl)cc1N(C)C(=O)CCNC(=O)Cn1cnc2ccccc2c1=O,–,22.5% (active)
C=CCC(=O)N1CCC(n2nccc2NC(=O)CCOc2ccccc2)CC1,inactive,–
Cc1[nH]c(-c2ccccn2)nc(=S)c1Cl,–,106% (active)
CC1=NN(C(N)=S)C(=O)C1N=Nc1cccc(Cl)c1C (centres undefined),–,665% (active)
COc1cccc(OCC(=O)NNC(=O)C(=O)Nc2cccc(C)c2)c1,–,74.5% (active)
COc1ccc(CCN2CC(C(=O)Nc3ccc4c(c3)OCO4)CC2=O)cc1OC (centres undefined),–,21% (active)
COC(=O)c1sc(NC(=S)NC(=O)c2ccc(C)cc2)nc1C,–,50.5% (active)
COC(=O)C1=C(C(=O)OC)[C@@H]2N(C)c3ccccc3[C@@]23C[C@@H](C(=O)OC)N(C(=O)c2ccc(Br)cc2)C3=N1,–,104% (active)
O=C(NC(=S)N1CCN(c2ccc(Cl)cc2[N+](=O)[O-])CC1)c1cccs1,–,61% (active)
Cc1c(C(=O)NC(=S)NCc2cccnc2)oc2ccccc12,inactive,–
Cc1cccc(NC(=O)Nc2ccc(OCc3ccccc3)cc2)n1,inactive,–
COc1cccc(N=Nc2ccc3cccnc3c2O)c1,–,29% (active)
COc1ccc(Nc2nc(-c3sc(C)nc3C)cs2)c(OC)c1,inactive,–
O=c1c2cccnc2[nH]c(=S)n1CCC1=CCCCC1,–,64% (active)
Cc1ccc(-c2cc(-c3n[nH]c(=S)o3)c3ccccc3n2)cc1,–,260% (active)
COC(=O)c1ccc(CSc2ncnc3sc(C)c(C)c23)o1,–,24% (active)
Cc1ccc(CSc2nc3ccccc3c(=O)n2CCCC(=O)NCc2ccco2)cc1,inactive,–

SMILES,outcome,potentiation
CCc1ccc(S(=O)(=O)NC(=S)NC2CCCCC2)cc1,–,108% (active)
COc1ccc(OCC(=O)Nc2cccc(C(C)=O)c2)cc1,inactive,–
O=C(O)C(c1ccccc1)N1C(=O)/C(=C\c2ccc(-c3ccc(Br)cc3)o2)SC1=S (centres undefined),–,17.5% (active)
O=C(COC(=O)c1cc(NS(=O)(=O)c2cccs2)ccc1O)Nc1cc(Cl)ccc1Cl,inactive,–
Cc1cccc(CS(=O)(=O)c2ncc(CO)n2C)c1,inactive,–
CCOC(=O)c1sc(NC(=O)c2ccncc2)nc1C,–,54% (active)
CC1(C)CC2CC(C)(CN2C(=S)NC(=O)c2ccccc2Cl)C1 (centres undefined),–,154% (active)
CCCCn1c(=O)nc2n(-c3ccccc3C)c3ccccc3cc-2c1=O,inactive,–
CCCCn1c(NS(=O)(=O)c2ccc(C)cc2)c(S(=O)(=O)c2ccccc2)c2nc3ccccc3nc21,inactive,–
Cc1ccc(S(=O)(=O)Nc2cc(C(F)(F)F)ccc2N2CCOCC2)c(C)c1,inactive,–
COCCCN=C1NN=C(c2cc(C)n(-c3ccccc3F)c2C)CS1,inactive,–
O=C(NC(=S)N1CCCc2ccccc21)c1ccc(Br)cc1,–,112% (active)
Cc1nn(C)c(C(=O)NC(=S)Nc2ccc([N+](=O)[O-])cc2)c1Cl,–,72% (active)
CC1(C)CC(N2CCOCC2)=CC(=[N+]2CCOCC2)C1,inactive,–
CCc1ccc2nc(N(CCCN(C)C)C(=O)c3ccc(S(=O)(=O)N4CCCc5ccccc54)cc3)sc2c1,inactive,–
Cn1c(O)c(N=Nc2nc(-c3ccccc3)cs2)c2ccccc21,–,385% (active)
CS(=O)(=O)N1CCN(Cc2ccc(C(F)(F)F)cc2)CC1,inactive,–
CCOC(=O)/C(C)=N/NC(=O)c1ccc([N+](=O)[O-])cc1,–,157% (active)
COC(=O)c1ccc(NC(=S)NC(=O)c2c(Cl)cnn2C)cc1,–,26% (active)
